Laboratory results taken from PMC10546487 (Journal of medicinal chemistry, 2022).
Like-named read-outs stand apart in the source and are kept apart here.

Columns and labels:
DOR [1] = molecular target: T1, DOR (Mus musculus, UniProt P32300); assay: Radioligand competition binding assay, DOR
KOR [2] = molecular target: T2, KOR (Mus musculus, UniProt P33534); assay: KOR [35S]GTPγS functional assay; assay type: biochemical
DOR [3] = molecular target: T1, DOR; assay: DOR [35S]GTPγS functional assay; assay type: biochemical
MOR [4] = molecular target: T3, MOR (Mus musculus, UniProt P42866); assay: Calcium flux assay in Gqi5-transfected MOR-CHO cells; assay type: cell-based; settings: 0.3 nM to 3 μM
T3 sequence (P42866 whole entry): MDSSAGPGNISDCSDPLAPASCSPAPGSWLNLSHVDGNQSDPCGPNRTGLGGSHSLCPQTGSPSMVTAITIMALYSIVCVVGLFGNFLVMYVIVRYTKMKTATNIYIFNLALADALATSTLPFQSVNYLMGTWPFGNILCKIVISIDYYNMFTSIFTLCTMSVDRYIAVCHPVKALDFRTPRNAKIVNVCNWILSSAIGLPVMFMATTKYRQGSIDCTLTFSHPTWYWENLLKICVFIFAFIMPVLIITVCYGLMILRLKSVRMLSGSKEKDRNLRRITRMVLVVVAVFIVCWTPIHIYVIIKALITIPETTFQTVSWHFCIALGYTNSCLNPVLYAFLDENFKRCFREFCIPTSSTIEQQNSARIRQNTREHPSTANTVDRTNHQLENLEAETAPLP
Outline: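 Gqi5 cDNA lipofected into MOR-CHO cells, 4 h at 37 °C/5% CO2, then trypsinized, plated at […] and grown to confluence. At 48 h post-transfection, cells loaded 45 min with fluo-4 AM plus probenecid in HBSS–HEPES–Ca–Mg buffer. Test compound (0.3 nM–3 μM) given for agonist activity; Ca2+ read as RFU peak. Triplicate doses; ≥4 repeats.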

morphine-pelleted mice [5] = assay: Opioid withdrawal study in chronic morphine-pelleted mice; assay type: in vivo, mouse; settings: vs 1 mg/kg naloxone
MOR [6] = molecular target: T3, MOR; assay: Radioligand competition binding assay, MOR; settings: for Selectivity δ/μ: ratio of Ki values DOR/MOR
[7] = Metabolic stability in rat liver microsomes; assay type: in vitro ADME
[8] = Metabolic stability in human liver microsomes; assay type: in vitro ADME
hERG potassium channel = hERG potassium channel (Homo sapiens, UniProt Q12809); assay: hERG automated patch-clamp assay in CHO-K1 cells; settings: ratio of hERG IC50 values vs NAN
Chain of hERG potassium channel (Q12809 whole entry): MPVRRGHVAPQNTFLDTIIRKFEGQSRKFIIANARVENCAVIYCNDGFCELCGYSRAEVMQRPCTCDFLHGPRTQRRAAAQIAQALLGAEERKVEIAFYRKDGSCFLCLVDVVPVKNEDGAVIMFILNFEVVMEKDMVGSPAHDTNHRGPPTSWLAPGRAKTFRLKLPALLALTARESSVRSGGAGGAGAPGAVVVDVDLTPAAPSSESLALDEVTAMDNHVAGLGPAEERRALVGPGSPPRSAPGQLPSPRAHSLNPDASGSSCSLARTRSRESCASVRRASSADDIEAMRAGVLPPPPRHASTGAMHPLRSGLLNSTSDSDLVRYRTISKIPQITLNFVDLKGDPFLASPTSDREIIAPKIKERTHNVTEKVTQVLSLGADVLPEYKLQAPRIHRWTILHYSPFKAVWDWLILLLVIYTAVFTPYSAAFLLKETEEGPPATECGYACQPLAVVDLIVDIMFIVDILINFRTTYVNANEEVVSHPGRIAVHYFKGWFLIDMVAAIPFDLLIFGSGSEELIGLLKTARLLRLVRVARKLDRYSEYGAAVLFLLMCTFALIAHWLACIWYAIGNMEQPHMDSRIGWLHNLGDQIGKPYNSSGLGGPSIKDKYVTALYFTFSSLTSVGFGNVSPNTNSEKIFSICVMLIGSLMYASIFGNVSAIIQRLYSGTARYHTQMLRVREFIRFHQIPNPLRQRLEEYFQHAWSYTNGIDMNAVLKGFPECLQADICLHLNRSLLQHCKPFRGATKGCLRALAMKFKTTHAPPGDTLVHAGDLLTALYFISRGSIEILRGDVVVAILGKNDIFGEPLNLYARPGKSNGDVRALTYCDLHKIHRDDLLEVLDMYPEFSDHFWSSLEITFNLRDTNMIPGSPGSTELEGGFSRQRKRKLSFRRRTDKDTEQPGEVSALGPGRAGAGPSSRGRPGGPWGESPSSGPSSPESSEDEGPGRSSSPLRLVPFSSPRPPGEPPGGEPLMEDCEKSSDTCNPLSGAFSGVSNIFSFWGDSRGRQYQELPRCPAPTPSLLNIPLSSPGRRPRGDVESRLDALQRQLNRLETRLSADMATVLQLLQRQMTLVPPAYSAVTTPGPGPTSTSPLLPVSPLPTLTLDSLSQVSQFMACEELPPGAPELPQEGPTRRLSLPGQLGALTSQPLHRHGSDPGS

mice = assay: Warm-water tail immersion assay; assay type: in vivo, mouse; settings: 10 mg/kg s.c. in the presence of morphine (10 mg/kg)
Outline: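 Male Swiss-Webster mice (23–35 g, 7–8 weeks), n = 5 per group. Single test-compound dose of 10 mg/kg given subcutaneously at time 0. Tail-flick latency measured in water at 56 ± 0.1 °C. Saline served as negative control and morphine as positive control. Response expressed as % maximum possible effect, reported as mean ± SD.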

KOR [9] = molecular target: T2, KOR; settings: [35S]GTPγS; cited from earlier work
morphine-pelleted mice [10] = settings: 50 mg/kg; cited from earlier work
DOR [11] = molecular target: T1, DOR; settings: [35S]GTPγS; cited from earlier work
[12] = Solubility observed during testing; assay type: physicochemical; settings: during binding/functional testing

T1 sequence (P32300 whole entry): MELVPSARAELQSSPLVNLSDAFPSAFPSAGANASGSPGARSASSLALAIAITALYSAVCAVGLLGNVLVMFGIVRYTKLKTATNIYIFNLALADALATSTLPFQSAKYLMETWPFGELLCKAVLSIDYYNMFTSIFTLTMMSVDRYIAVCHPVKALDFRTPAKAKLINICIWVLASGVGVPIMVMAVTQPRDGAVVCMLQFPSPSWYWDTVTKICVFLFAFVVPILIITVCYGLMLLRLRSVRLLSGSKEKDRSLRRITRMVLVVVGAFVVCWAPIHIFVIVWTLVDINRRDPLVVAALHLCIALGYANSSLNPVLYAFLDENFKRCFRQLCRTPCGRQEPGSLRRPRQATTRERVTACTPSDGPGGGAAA
T2 sequence (P33534 whole entry): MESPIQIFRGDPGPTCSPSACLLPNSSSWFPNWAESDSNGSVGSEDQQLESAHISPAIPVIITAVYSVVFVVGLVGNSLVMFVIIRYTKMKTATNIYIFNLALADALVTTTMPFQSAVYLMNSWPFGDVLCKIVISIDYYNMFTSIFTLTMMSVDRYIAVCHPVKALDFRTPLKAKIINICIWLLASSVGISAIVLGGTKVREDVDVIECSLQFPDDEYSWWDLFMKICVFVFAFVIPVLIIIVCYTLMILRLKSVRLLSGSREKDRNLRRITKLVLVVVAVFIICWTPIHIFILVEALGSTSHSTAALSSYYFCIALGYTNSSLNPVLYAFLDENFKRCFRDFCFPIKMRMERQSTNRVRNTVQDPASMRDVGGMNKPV

Compound: Cc1cc2cccc(C(=O)N[C@H]3CC[C@@]4(O)[C@H]5Cc6ccc(O)c7c6[C@@]4(CCN5CC4CC4)[C@H]3O7)c2[nH]1.Cl [Compound 21, 17-Cyclopropylmethyl-3,14β-dihydroxy-4,5α-epoxy-6α-(2-methyl-indole-7-carboxamido)morphinan]
- Ki (DOR [1]): 16 ± 1.09 nM
- EC50 (KOR [2]; KOR EC50 (nM), mean ± SEM): 6.65 ± 0.78 nM
- KOR Emax(% max of U50,488H) (KOR [2]; relative to KOR full agonist U50,488H): 48.28 ± 1.45%
- EC50 (DOR [3]; DOR EC50 (nM), mean ± SEM): 4.99 ± 0.21 nM
- DOR Emax(% max of SNC80) (DOR [3]; relative to DOR full agonist SNC80): 76.82 ± 4.82%
- Agonist activity to increase the intracellular calcium concentration (MOR [4]): no obvious agonist activity
- Jumps (morphine-pelleted mice [5]; 40 mg/kg): not significantly different from those at 1 mg/kg naloxone
- Paw tremors (morphine-pelleted mice [5]; all doses up to 80 mg/kg): significantly fewer paw tremors
- Wet-dog shakes (morphine-pelleted mice [5]; all the doses tested): did not precipitate more wet-dog shakes
- Selectivity δ/μ (MOR [6]): 27.3
- CLint scaled [7]: < 38.5 mL/min/kg
- CLint scaled [8]: < 38.5 mL/min/kg
- Improvement of hERG profile in comparison to NAN (fold) (hERG potassium channel): seven-fold
- Blockage of the morphine-mediated antinociception (mice): different degrees of inhibition of morphine’s antinociceptive effect

Compound: O=C(N[C@H]1CC[C@@]2(O)[C@H]3Cc4ccc(O)c5c4[C@@]2(CCN3CC2CC2)[C@H]1O5)c1cccc2cc[nH]c12 [NAN, 17-cyclopropylmethyl-3,14β-dihydroxy-4,5α-epoxy-6α-(indole-7-carboxamido)morphinan]
- KOR Emax(% max of U50,488H) (KOR [9]): 73.90 ± 3.69%
- Paw tremors (morphine-pelleted mice [10]): seemingly more paw tremors
- Wet-dog shakes and jumps (morphine-pelleted mice [10]): did not induce significant wet-dog shakes and jumps
- DOR Emax(% max of SNC80) (DOR [11]): 26.67 ± 1.17%

Compound: CC(=O)c1c[nH]c2c(C(=O)N[C@@H]3CC[C@@]4(O)[C@H]5Cc6ccc(O)c7c6[C@@]4(CCN5CC4CC4)[C@H]3O7)cccc12 [Compound 11, 17-Cyclopropylmethyl-3,14β-dihydroxy-4,5α-epoxy-6β-(3-acetyl-indole-7-carboxamido)morphinan]
- Ki (DOR [1]): 81.1 ± 9.98 nM
- Solubility observed in the in vitro assay [12]: poor solubility
- Selectivity δ/μ (MOR [6]): < 1.6
- Selectivity κ/μ (MOR [6]; ratio of Ki values KOR/MOR): <0.3
